Results of several laboratories.
Lines come from different studies, so protocols differ.
ABL1 M351T phosphorylated: Tyrosine-protein kinase ABL1, phosphorylated (ABL1, Homo sapiens, UniProt P00519, M351T)
ABL1 T315I phosphorylated: Tyrosine-protein kinase ABL1, phosphorylated (ABL1, Homo sapiens, UniProt P00519, T315I)
ABL1 H396P phosphorylated: Tyrosine-protein kinase ABL1, phosphorylated (ABL1, Homo sapiens, UniProt P00519, H396P)
ABL1 M351T: Tyrosine-protein kinase ABL1 (ABL1, Homo sapiens, UniProt P00519, M351T)
ABL1 non-phosphorylated: Tyrosine-protein kinase ABL1, non-phosphorylated (ABL1, Homo sapiens, UniProt P00519)
ABL1 Q252H phosphorylated: Tyrosine-protein kinase ABL1, phosphorylated (ABL1, Homo sapiens, UniProt P00519, Q252H)
ABL1 T315I non-phosphorylated: Tyrosine-protein kinase ABL1, non-phosphorylated (ABL1, Homo sapiens, UniProt P00519, T315I)
ABL1 phosphorylated: Tyrosine-protein kinase ABL1, phosphorylated (ABL1, Homo sapiens, UniProt P00519)
ABL1 F317I phosphorylated: Tyrosine-protein kinase ABL1, phosphorylated (ABL1, Homo sapiens, UniProt P00519, F317I)
ABL1 E255K phosphorylated: Tyrosine-protein kinase ABL1, phosphorylated (ABL1, Homo sapiens, UniProt P00519, E255K)

SMILES | target | assay | conditions | remaining binding [%]
CNC(=O)Nc1ccc2c(c1)[C@@]1(CC2)OC(=O)N(CC(=O)N(Cc2ccc(F)cc2)[C@@H](C)C(F)(F)F)C1=O | Tyrosine-protein kinase ABL1, phosphorylated (ABL1, Homo sapiens, UniProt P00519, Y253F) | cell-free assay, competition with immobilised ligand | 1 µM | 100
Cc1cnc(Nc2ccc(C(=O)N3CCC(N4CCCC4)CC3)cc2)nc1-c1cc2ccccc2s1 | ABL1 M351T phosphorylated | binding, competition with immobilised ligand | 1 µM | 1.4
COC(=O)Nc1nc2ccc(C(=O)c3ccccc3)cc2[nH]1 | ABL1 T315I phosphorylated | cell-free assay, competition with immobilised ligand | 10 µM | 3.2
CCOCCn1cc(C(=O)Nc2ccc(-n3nc(-c4cccnc4)cc3C(F)(F)F)cn2)ccc1=O | ABL1 T315I phosphorylated | cell-free assay, competition with immobilised ligand | 1 µM | 96
O=C(NCCCN1CCOCC1)c1ccc(Nc2nccc(-c3cc4ccccc4s3)n2)cc1 | ABL1 M351T phosphorylated | binding, competition with immobilised ligand | 1 µM | 49
CN(C(=O)c1ccccc1)c1cc(N(C)c2ccc3c(c2)CCc2ccc(C(=O)NCCN4CCOCC4)cc2C3=O)ccc1F | Tyrosine-protein kinase ABL1, phosphorylated (ABL1, Homo sapiens, UniProt P00519, F317L) | cell-free assay, competition with immobilised ligand | 1 µM | 68
COc1cnc(Nc2cccc(S(N)(=O)=O)c2)nc1N1CCN(c2ccccc2)CC1 | ABL1 H396P phosphorylated | binding, competition with immobilised ligand | 1 µM | 87
O=C(NCCCN1CCOCC1)c1ccc(Nc2ncc(Cl)c(-c3ccc(Cl)s3)n2)cc1 | ABL1 M351T phosphorylated | binding, competition with immobilised ligand | 1 µM | 27
CN(C)c1nccc(-c2cnc3ncccn23)n1 | ABL1 M351T | binding | 1 µM | 78
FC(F)(F)Oc1cccc(-c2cnc3ccc(-c4ccncc4)nn23)c1 | ABL1 non-phosphorylated | cell-free assay, competition with immobilised ligand | 5 µM | 68
N[C@@H]1CCN(c2nccc(-c3cnn4ncccc34)n2)C1 | Tyrosine-protein kinase ABL1 (ABL1, Homo sapiens, UniProt P00519, F317I) | binding | 1 µM | 100
COc1cnc(Nc2cccc(S(N)(=O)=O)c2)nc1N1CCN(c2ccccc2)C(=O)C1 | Tyrosine-protein kinase ABL1, non-phosphorylated (ABL1, Homo sapiens, UniProt P00519, F317I) | binding, competition with immobilised ligand | 1 µM | 89
CC(=O)N1CCC(c2ccc(C(=O)NC3=NCCN3)cc2C(F)(F)F)CC1 | ABL1 non-phosphorylated | cell-free assay, competition with immobilised ligand | 1 µM | 95
Nc1ncc2c(n1)-c1c([nH]c3ccc(C#CC4CC4)cc13)CCCC2 | ABL1 Q252H phosphorylated | binding, competition with immobilised ligand | 1 µM | 94
O=C(c1ccc(Nc2ncc(Cl)c(-c3cc4ccccc4s3)n2)cc1)N1CCC(N2CCCC2)CC1 | ABL1 T315I non-phosphorylated | binding, competition with immobilised ligand | 1 µM | 0.9
C[C@H]1CCN(c2nccc(-c3cnn4ncccc34)n2)C1 | ABL1 phosphorylated | binding | 1 µM | 59
c1cncc(-c2cccc(Nc3nccc(NC4CCCCC4)n3)c2)c1 | ABL1 phosphorylated | binding, competition with immobilised ligand | 10 µM | 32
CNC(=O)[C@@H]1CC[C@@H](n2c(-c3ccc4cnccc4c3)nc3ccc(C(=O)NCc4cccc(C(N)=O)c4)cc32)C1 | ABL1 Q252H phosphorylated | binding, competition with immobilised ligand | 1 µM | 100

SMILES | target | assay | conditions | remaining binding [%]
C[C@@H](c1ccc(-n2cnc3c(N)ncnc32)cc1)N1CCc2nn(C)c(Cc3ccccc3)c2C1=O | ABL1 Q252H phosphorylated | binding, competition with immobilised ligand | 0.1 µM | 72
CN(c1nccc(-c2cnn3ncccc23)n1)C1CC1 | ABL1 non-phosphorylated | binding | 1 µM | 100
COc1ncc2cc3ccccc3nc2c1C#N | ABL1 F317I phosphorylated | cell-free assay, competition with immobilised ligand | 5 µM | 100
CO[C@H]1CC[C@H](CNc2ccc(S(=O)(=O)NC(=O)c3ccc(N4CCN(CC5=C(c6ccc(Cl)cc6)CC(C)(C)CC5)CC4)cc3Oc3cnc4[nH]ccc4c3)cc2[N+](=O)[O-])CC1 | ABL1 E255K phosphorylated | binding, competition with immobilised ligand | 1 µM | 74
CN(CCCC(F)(F)F)c1nccc(-c2cnn3ncccc23)n1 | Tyrosine-protein kinase ABL1 (ABL1, Homo sapiens, UniProt P00519, H396P) | binding | 1 µM | 95
O=C(c1ccc(Nc2nccc(-c3cc4ccccc4s3)n2)cc1)N1CCC(N2CCCC2)CC1 | ABL1 M351T phosphorylated | binding, competition with immobilised ligand | 1 µM | 17
CN(C)c1ncnc(-c2ccc3nc(Nc4cc(CN5CCN(C(=O)CC(F)(F)F)CC5)ccn4)[nH]c3c2)c1Cl | ABL1 E255K phosphorylated | binding, competition with immobilised ligand | 1 µM | 49
CN1CCN(c2ccc(Nc3nccc(-c4ccccc4)n3)cc2C(F)(F)F)CC1 | ABL1 M351T | binding | 10 µM | 15
O=C(NCC1CCOCC1)c1n[nH]cc1NC(=O)c1c(F)cccc1F | ABL1 H396P phosphorylated | binding, competition with immobilised ligand | 1 µM | 93
CCN1CCN(Cc2ccc(C(=O)Nc3ccc(C)c(Oc4ccc5c(c4)CC(=O)N5)c3)cc2C(F)(F)F)CC1 | ABL1 T315I phosphorylated | binding, competition with immobilised ligand | 1 µM | 88
F[C@@H]1CCN(c2nccc(-c3cnn4ncccc34)n2)C1 | Tyrosine-protein kinase ABL1 (ABL1, Homo sapiens, UniProt P00519, E255K) | binding | 1 µM | 100
CC(=O)N1CCC(c2ccc(C(=O)NC(=N)N)cc2C(F)(F)F)CC1 | ABL1 Q252H phosphorylated | cell-free assay, competition with immobilised ligand | 1 µM | 100
O=C(c1ccc(Nc2ncc(Cl)c(-c3ccc(Cl)s3)n2)cc1)N1CCC(N2CCCC2)CC1 | ABL1 non-phosphorylated | binding, competition with immobilised ligand | 1 µM | 4.3
C=CC(=O)N1CCC(C(=O)NCC(=O)N2CCN(c3nc(-c4cnc(N)nc4C(F)F)nc(N4CCOCC4)n3)CC2)CC1 | ABL1 F317I phosphorylated | binding, competition with immobilised ligand | 1 µM | 94
CC1CCCN1c1nccc(-c2cnn3ncccc23)n1 (stereo not drawn) | ABL1 non-phosphorylated | binding, competition with immobilised ligand | 1 µM | 97
CCC(=O)N[C@@H]1CC[C@H](C(=O)N(C)c2ccc(-c3nc4ccccc4o3)cc2)C1 | Tyrosine-protein kinase ABL1, non-phosphorylated (ABL1, Homo sapiens, UniProt P00519, Q252H) | cell-free assay, competition with immobilised ligand | 1 µM | 77
c1cnn2ncc(-c3ccnc(N4CCC45COC5)n3)c2c1 | Tyrosine-protein kinase ABL1 (ABL1, Homo sapiens, UniProt P00519, Y253F) | binding | 1 µM | 59
O=C(Nc1c[nH]nc1C(=O)NC1CCNCC1)c1cc(F)cc(F)c1 | ABL1 T315I non-phosphorylated | binding, competition with immobilised ligand | 1 µM | 100
